Measured values reported in ChEMBL document CHEMBL3046615, “Isolation of nematicidal compounds from Tagetes patula L. yellow flowers: structure-activity relationship studies against cyst nematode Heterodera zeae infective stage larvae” (2011).
Active and inactive are the calls of the source. The calls are words filed in the database; no cut-off is given here.

Assays:
Heterodera zeae [1] = assay: Nematicidal activity against Heterodera zeae infective stage larvae assessed as nematode mortality at 1% under dark conditions measured 24 hr post dose by stereoscopic microscopy; format: functional
Method in brief: (§1)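 Freshly hatched H. zeae second-stage juveniles, 100 per Petri plate, three replicates. Samples in MeOH, DMSO or water were tested in glass cavity blocks; petroleum ether samples were dried onto the block and larvae transferred on agar pieces. Percentages are dilutions of 30 mg/mL stocks (extracts/fractions) or 1 mg/mL stocks (pure compounds). Incubated at 28 ± 2 °C in light or dark box; mortality averaged over three replicates.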

Heterodera zeae [2] = assay: Nematicidal activity against Heterodera zeae infective stage larvae assessed as nematode mortality at 2% under dark conditions measured 24 hr post dose by stereoscopic microscopy; format: functional; method in brief: as §1
Heterodera zeae [3] = assay: Nematicidal activity against Heterodera zeae infective stage larvae assessed as nematode mortality at 5% under dark conditions measured 24 hr post dose by stereoscopic microscopy; format: functional; method in brief: as §1
Heterodera zeae [4] = assay: Nematicidal activity against Heterodera zeae infective stage larvae assessed as nematode mortality at 0.125% under light conditions measured 48 hr post dose by stereoscopic microscopy; format: functional; method in brief: as §1
Heterodera zeae [5] = assay: Nematicidal activity against Heterodera zeae infective stage larvae assessed as nematode mortality at 0.25% under light conditions measured 48 hr post dose by stereoscopic microscopy; format: functional; method in brief: as §1
Heterodera zeae [6] = assay: Nematicidal activity against Heterodera zeae infective stage larvae assessed as nematode mortality at 0.125% under light conditions measured 24 hr post dose by stereoscopic microscopy; format: functional; method in brief: as §1
Heterodera zeae [7] = assay: Nematicidal activity against Heterodera zeae infective stage larvae assessed as nematode mortality at 0.25% under light conditions measured 24 hr post dose by stereoscopic microscopy; format: functional; method in brief: as §1
Heterodera zeae [8] = assay: Nematicidal activity against Heterodera zeae infective stage larvae assessed as nematode mortality at 0.5% under light conditions measured 24 hr post dose by stereoscopic microscopy; format: functional; method in brief: as §1
Heterodera zeae [9] = assay: Nematicidal activity against Heterodera zeae infective stage larvae assessed as nematode mortality at 1% under light conditions measured 24 hr post dose by stereoscopic microscopy; format: functional; method in brief: as §1
Heterodera zeae [10] = assay: Nematicidal activity against Heterodera zeae infective stage larvae assessed as nematode mortality at 2% under light conditions measured 24 hr post dose by stereoscopic microscopy; format: functional; method in brief: as §1
Heterodera zeae [11] = assay: Nematicidal activity against Heterodera zeae infective stage larvae assessed as nematode mortality at 5% under light conditions measured 24 hr post dose by stereoscopic microscopy; format: functional; method in brief: as §1
Heterodera zeae [12] = assay: Nematicidal activity against Heterodera zeae infective stage larvae assessed as nematode mortality at 0.125% under dark conditions measured 5 to 60 min post dose by stereoscopic microscopy; format: functional, organism-based
Method in brief: (§2)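 H. zeae freshly hatched second-stage juveniles, 100 per plate, three replicates, at 28 ± 2 °C under light or in a dark box. Dilutions are % of a stock: 30 mg/mL for extracts/fractions, 1 mg/mL for pure compounds. Methanol-, DMSO- or water-soluble samples were tested in glass cavity blocks. Petroleum ether-soluble samples were air-dried in the block and covered with agar pieces bearing cultured larvae. Mortality was followed over 5–60 min; each value is the mean of three experiments.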

Heterodera zeae [13] = assay: Nematicidal activity against Heterodera zeae infective stage larvae assessed as nematode mortality at 0.25% under dark conditions measured 5 to 60 min post dose by stereoscopic microscopy; format: functional, organism-based; method in brief: as §2
Heterodera zeae [14] = assay: Nematicidal activity against Heterodera zeae infective stage larvae assessed as nematode mortality at 0.5% under dark conditions measured 5 to 60 min post dose by stereoscopic microscopy; format: functional, organism-based; method in brief: as §2
Heterodera zeae [15] = assay: Nematicidal activity against Heterodera zeae infective stage larvae assessed as nematode mortality at 1% under dark conditions measured 5 to 60 min post dose by stereoscopic microscopy; format: functional, organism-based; method in brief: as §2
Heterodera zeae [16] = assay: Nematicidal activity against Heterodera zeae infective stage larvae assessed as nematode mortality at 2% under dark conditions measured 5 to 60 min post dose by stereoscopic microscopy; format: functional, organism-based; method in brief: as §2
Heterodera zeae [17] = assay: Nematicidal activity against Heterodera zeae infective stage larvae assessed as nematode mortality at 5% under dark conditions measured 5 to 60 min post dose by stereoscopic microscopy; format: functional, organism-based; method in brief: as §2
Heterodera zeae [18] = assay: Nematicidal activity against Heterodera zeae infective stage larvae assessed as nematode mortality at 0.125% under light conditions measured 5 to 60 min post dose by stereoscopic microscopy; format: functional, organism-based; method in brief: as §2
Heterodera zeae [19] = assay: Nematicidal activity against Heterodera zeae infective stage larvae assessed as nematode mortality at 0.25% under light conditions measured 5 to 60 min post dose by stereoscopic microscopy; format: functional, organism-based; method in brief: as §2
Heterodera zeae [20] = assay: Nematicidal activity against Heterodera zeae infective stage larvae assessed as nematode mortality at 0.5% under light conditions measured 5 to 60 min post dose by stereoscopic microscopy; format: functional, organism-based; method in brief: as §2
Heterodera zeae [21] = assay: Nematicidal activity against Heterodera zeae infective stage larvae assessed as nematode mortality at 1% under light conditions measured 5 to 60 min post dose by stereoscopic microscopy; format: functional, organism-based; method in brief: as §2
Heterodera zeae [22] = assay: Nematicidal activity against Heterodera zeae infective stage larvae assessed as nematode mortality at 2% under light conditions measured 5 to 60 min post dose by stereoscopic microscopy; format: functional, organism-based; method in brief: as §2
Heterodera zeae [23] = assay: Nematicidal activity against Heterodera zeae infective stage larvae assessed as nematode mortality at 5% under light conditions measured 5 to 60 min post dose by stereoscopic microscopy; format: functional, organism-based; method in brief: as §2
Heterodera zeae [24] = assay: Nematicidal activity against Heterodera zeae infective stage larvae assessed as nematode mortality at 0.125% under dark conditions measured 48 hr post dose by stereoscopic microscopy; format: functional; method in brief: as §1
Heterodera zeae [25] = assay: Nematicidal activity against Heterodera zeae infective stage larvae assessed as nematode mortality at 0.25% under dark conditions measured 48 hr post dose by stereoscopic microscopy; format: functional; method in brief: as §1
Heterodera zeae [26] = assay: Nematicidal activity against Heterodera zeae infective stage larvae assessed as nematode mortality at 0.125% under dark conditions measured 24 hr post dose by stereoscopic microscopy; format: functional; method in brief: as §1
Heterodera zeae [27] = assay: Nematicidal activity against Heterodera zeae infective stage larvae assessed as nematode mortality at 0.25% under dark conditions measured 24 hr post dose by stereoscopic microscopy; format: functional; method in brief: as §1
Heterodera zeae [28] = assay: Nematicidal activity against Heterodera zeae infective stage larvae assessed as nematode mortality at 0.5% under dark conditions measured 24 hr post dose by stereoscopic microscopy; format: functional; method in brief: as §1

CNC(=O)Oc1cccc2c1OC(C)(C)C2 [CARBOFURAN]
mortality (Heterodera zeae [1]): 100%
mortality (Heterodera zeae [2]): 100%
mortality (Heterodera zeae [3]): 100%
mortality (Heterodera zeae [4]): 100%
mortality (Heterodera zeae [5]): 100%
mortality (Heterodera zeae [6]): 40%
mortality (Heterodera zeae [7]): 80%
mortality (Heterodera zeae [8]): 100%
mortality (Heterodera zeae [9]): 100%
mortality (Heterodera zeae [10]): 100%
mortality (Heterodera zeae [11]): 100%
Activity (Heterodera zeae [12]): inactive
Activity (Heterodera zeae [13]): inactive
Activity (Heterodera zeae [14]): inactive
Activity (Heterodera zeae [15]): inactive
Activity (Heterodera zeae [16]): inactive
Activity (Heterodera zeae [17]): inactive
Activity (Heterodera zeae [18]): inactive
Activity (Heterodera zeae [19]): inactive
Activity (Heterodera zeae [20]): inactive
Activity (Heterodera zeae [21]): inactive
Activity (Heterodera zeae [22]): inactive
Activity (Heterodera zeae [23]): inactive
mortality (Heterodera zeae [24]): 100%
mortality (Heterodera zeae [25]): 100%
mortality (Heterodera zeae [26]): 60%
mortality (Heterodera zeae [27]): 80%
mortality (Heterodera zeae [28]): 100%
